Measurements: ChEMBL document CHEMBL4406880, “Design, synthesis, and bioactivity of dihydropyrimidine derivatives as kinesin spindle protein inhibitors” (Bioorg Med Chem, 2019)

Columns and labels:
Assay type in all cases: functional
HOP-62 = assay: Growth inhibition of human HOP62 cells assessed as cell viability at 0.1 uM incubated for 48 hrs by sulforhodamine B assay; details: HOP-62, 48 h, read-out: Activity
Hs-578T = assay: Growth inhibition of human Hs 578T cells assessed as cell viability at 0.001 uM incubated for 48 hrs by sulforhodamine B assay relative to control; details: read-out: Activity
LOX IMVI = assay: Growth inhibition of human LOXIMVI cells assessed as cell viability at 100 uM incubated for 48 hrs by sulforhodamine B assay; details: read-out: Activity
SF-268 = assay: Growth inhibition of human SF268 cells assessed as cell viability at 0.1 uM incubated for 48 hrs by sulforhodamine B assay; details: SF-268, 48 h, read-out: Activity
A549 = assay: Growth inhibition of human A549/ATCC cells incubated for 48 hrs by sulforhodamine B assay; details: A549, 48 h
Summary of the method: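 NCI-60 five-dose mode: five tenfold dilutions (0.01, 0.1, 1, 10, 100 µM) are applied for 48 h to cells in RPMI 1640 with 5% FBS at 37 °C. Endpoint is TCA fixation with sulforhodamine B read at 515 nm. % growth comes from the 0 h and control absorbances. GI50 is the concentration giving a 50% reduction in net cell growth.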

CCRF-CEM [1] = assay: Growth inhibition of human CCRF-CEM cells assessed as cell viability at 0.001 uM incubated for 48 hrs by sulforhodamine B assay relative to control; details: read-out: Activity
HCC 2998 = assay: Growth inhibition of human HCC2998 cells assessed as cell viability at 0.001 uM incubated for 48 hrs by sulforhodamine B assay relative to control; details: HCC 2998, 48 h, read-out: Activity
RPMI-8226 = assay: Growth inhibition of human RPMI8226 cells incubated for 48 hrs by sulforhodamine B assay; details: RPMI-8226, 48 h
Summary of the method: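 NCI-60 five-dose assay, SRB end-point, same culture conditions. Compound is tested at tenfold dilutions of 0.01, 0.1, 1, 10 and 100 µM for 48 h at 37 °C, with DMSO/PBS vehicle controls. Percentage growth at each concentration is taken against untreated cells and a time-zero plate. GI50 is 50% net growth decrease, TGI is total growth inhibition, and LC50 is 50% loss of initial cells.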

MOLT-4 = assay: Growth inhibition of human MOLT4 cells assessed as cell viability at 0.1 uM incubated for 48 hrs by sulforhodamine B assay; details: MOLT-4, 48 h, read-out: Activity
KM12 = assay: Growth inhibition of human KM12 cells assessed as cell viability at 0.001 uM incubated for 48 hrs by sulforhodamine B assay relative to control; details: KM12, 48 h, read-out: Activity
T47D = assay: Growth inhibition of human T47D cells incubated for 48 hrs by sulforhodamine B assay
Summary of the method: (§1)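 NCI-60 five-dose SRB assay. Cells were exposed for 48 h to tenfold dilutions of 0.01, 0.1, 1, 10 and 100 µM, in RPMI 1640 with 5% FBS. Plates fixed with TCA at the time of drug addition served as the time-zero reference. GI50 is the concentration giving a 50% reduction in net growth. TGI is total growth inhibition. LC50 is a net 50% loss of the initial cells.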

K562 = assay: Growth inhibition of human K562 cells assessed as cell viability at 0.001 uM incubated for 48 hrs by sulforhodamine B assay relative to control; details: K562, 48 h, read-out: Activity
SNB-75 = assay: Cell cycle arrest in human SNB75 cells assessed as accumulation in G0/G1 phase at 2 uM incubated for 24 hrs by propidium iodide based flow cytometry (reference value: 55.62 %)
Summary of the method: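 SNB-75 cells were exposed to 2 µM for 24 h at 37 °C, 5% CO2, then washed with PBS and fixed in 70% ethanol on ice for 15 min. They were stained 1 h at room temperature with 50 µg/mL propidium iodide, 0.1 mg/mL RNase A and 0.05% Triton X-100. DNA content was read by flow cytometry to give the % of cells in pre-G1, G0/G1, S and G2/M.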

PC-3 = assay: Growth inhibition of human PC3 cells incubated for 48 hrs by sulforhodamine B assay; details: PC-3, 48 h; summary of the method: as §1
CCRF-CEM [2] = assay: Growth inhibition of human CCRF-CEM cells assessed as cell viability at 100 uM incubated for 48 hrs by sulforhodamine B assay; details: read-out: Activity
NCI-H522 = assay: Growth inhibition of human NCI-H522 cells incubated for 48 hrs by sulforhodamine B assay; details: NCI-H522, 48 h
Summary of the method: (§2)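 NCI-60 five-dose SRB assay in RPMI 1640 with 5% FBS, 37 °C, 5% CO2. Compound given at five tenfold dilutions, 0.01–100 µM, for 48 h. Adherent cells fixed with TCA, suspension cells with 16% final TCA. Bound SRB read at 515 nm and growth calculated against time-zero and untreated controls. GI50 taken from dose–response curves as the concentration giving a 50% decrease in net cell growth.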

SR = assay: Growth inhibition of human SR cells incubated for 48 hrs by sulforhodamine B assay; summary of the method: as §1
DU-145 = assay: Growth inhibition of human DU145 cells assessed as cell viability at 0.1 uM incubated for 48 hrs by sulforhodamine B assay; details: DU-145, 48 h, read-out: Activity
SF-539 [3] = assay: Growth inhibition of human SF539 cells assessed as cell viability at 100 uM incubated for 48 hrs by sulforhodamine B assay; details: SF-539, 48 h, read-out: Activity
NCI-H460 = assay: Growth inhibition of human NCI-H460 cells incubated for 48 hrs by sulforhodamine B assay; details: NCI-H460, 48 h; summary of the method: as §2
SF-539 [4] = assay: Growth inhibition of human SF539 cells assessed as cell viability at 1 uM incubated for 48 hrs by sulforhodamine B assay; details: SF-539, 48 h, read-out: Activity
[5] = read-out: LC50 (the source's name)
[6] = read-out: pLC50 (the source's name) (converted)

## CC1=C(C(=O)OCc2ccccc2)C(c2ccc3c(c2)OCO3)n2c(nc3ccccc32)N1 (racemic)
HOP-62
  viability at 0.1 µM: 96%
Hs-578T
  viability at 0.001 µM: 87%
LOX IMVI
  viability at 100 µM: 32%
SF-268
  viability at 0.1 µM: 94%
A549; read-out: GI50
  GI50: 0.68 µM
A549; [5]
  CC50: > 100 µM
A549; read-out: TGI
  TGI: > 100 µM
A549; read-out: pGI50 (converted)
  GI50: 0.676 µM
A549; [6]
  CC50: > 100 µM
A549; read-out: pTGI
  TGI: > 100 µM
CCRF-CEM [1]
  viability at 0.001 µM: 101%
HCC 2998
  viability at 0.001 µM: 92%
RPMI-8226; [5]
  CC50: > 100 µM
RPMI-8226; read-out: TGI
  TGI: > 100 µM
RPMI-8226; [6]
  CC50: > 100 µM
RPMI-8226; read-out: pTGI
  TGI: > 100 µM
MOLT-4
  viability at 0.1 µM: 99%
KM12
  viability at 0.001 µM: 91%
T47D; read-out: GI50
  GI50: 0.48 µM
T47D; [5]
  CC50: > 100 µM
T47D; read-out: TGI
  TGI: > 100 µM
T47D; read-out: pGI50 (converted)
  GI50: 0.479 µM
T47D; [6]
  CC50: > 100 µM
T47D; read-out: pTGI
  TGI: > 100 µM
K562
  viability at 0.001 µM: 93%
SNB-75
  Activity: 34.52%
PC-3; read-out: GI50
  GI50: 0.55 µM
PC-3; [5]
  CC50: > 100 µM
PC-3; read-out: TGI
  TGI: > 100 µM
PC-3; read-out: pGI50 (converted)
  GI50: 0.55 µM
PC-3; [6]
  CC50: > 100 µM
PC-3; read-out: pTGI
  TGI: > 100 µM
CCRF-CEM [2]
  viability at 100 µM: 18%
NCI-H522; read-out: GI50
  GI50: 0.14 µM
NCI-H522; [5]
  CC50: > 100 µM
NCI-H522; read-out: TGI
  TGI: 33.2 µM
NCI-H522; read-out: pGI50 (converted)
  GI50: 0.135 µM
NCI-H522; [6]
  CC50: > 100 µM
NCI-H522; read-out: pTGI (converted)
  TGI: 33.1 µM
SR; read-out: GI50
  GI50: 1.71 µM
SR; [5]
  CC50: > 100 µM
SR; read-out: TGI
  TGI: > 100 µM
SR; read-out: pGI50 (converted)
  GI50: 1.7 µM
SR; [6]
  CC50: > 100 µM
SR; read-out: pTGI
  TGI: > 100 µM
DU-145
  viability at 0.1 µM: 109%
SF-539 [3]
  viability at 100 µM: 13%
NCI-H460; read-out: GI50
  GI50: 0.36 µM
NCI-H460; [5]
  CC50: > 100 µM
NCI-H460; read-out: TGI
  TGI: > 100 µM
NCI-H460; read-out: pGI50 (converted)
  GI50: 0.363 µM
NCI-H460; [6]
  CC50: > 100 µM
NCI-H460; read-out: pTGI
  TGI: > 100 µM
SF-539 [4]
  viability at 1 µM: 13%
